# In PMC9530962 (Redox Biology, 2022):
# Where two headings read alike, the source gives them in different places.
# Tests used:
# [1] = format: in vivo, SD rats
# Procedure, shortened: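 Male SD rats (8 weeks, 200 ± 20 g) were acclimated for 1 week. Each rat got one intragastric dose of AAI, alone or with lycopene; controls were n = 6. Three rats were killed at each time point: 0.25, 0.5, 1, 2, 4, 8, 12, 24 and 48 h. Kidney (0.3–1 g) was homogenized in normal saline at 1:3 (w:v), and AAI was measured by HPLC.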
# [2] = test system: C57BL/6 mice with renal injury induced by aristolochic acid exposure; assay: AAN mouse model: body weight, kidney coefficient, HE/PAS histopathology; format: in vivo
# Procedure, shortened: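 Male SPF C57BL/6 mice (6 weeks, 18–20 g) were acclimated for 1 week, then split into 5 groups (n = 6). Dosing was intragastric for 28 days, with vehicle 0.5% CMC. AAI 10 mg/kg/day was given at 13:00, and LYC 5 or 20 mg/kg/day at 08:00. Mice were killed 24 h after the last dose. Kidney coefficient = kidney/body weight. Kidney sections were stained with HE, PAS and Masson and scored for histopathology and tubular injury.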
# [3] = test system: C57BL/6 mice with renal injury induced by aristolochic acid exposure; assay: Renal function, kidney injury markers and oxidative stress markers in AAN mice; format: in vivo; conditions: for Cr and BUN levels in the serum: mice
# Procedure, shortened: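 C57BL/6 AAN model: AAI 10 mg/kg/day intragastric for 28 days, with LYC 5 or 20 mg/kg/day given separately. Blood was taken 24 h after the last dose and centrifuged at room temperature for serum. Serum creatinine and BUN were measured with commercial kits, and serum KIM-1 and NGAL by ELISA. MDA, SOD, T-AOC and GSH-PX were measured with commercial kits.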
# [4] = test system: C57BL/6 mice with renal injury induced by aristolochic acid exposure; format: in vivo
# NRK52E cytotoxicity = format: cell-based; conditions: rat, NRK52E renal tubular epithelial cells
# Procedure, shortened: (§1)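 NRK52E rat tubular epithelial cells were seeded at 8000 cells/well. Treatment was 24 h with AAI (0–80 μM) or LYC (0–40 μM), or AAI 40 μM with LYC 5 or 10 μM; drug went in by medium change at 40–50% density. CCK-8 (10% in serum-free DMEM) was added for 2 h at 37 °C and A450 read. Viability % = (OD sample − OD blank)/(OD control − OD blank) × 100. Morphology and confluence were viewed by light microscopy.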
# NRK52E cells [5] = assay: NRK52E cytotoxicity; format: cell-based; conditions: NRK52E
# Procedure, shortened: as §1
# [6] = test system: Nrf2-HO-1 antioxidant pathway; format: cell-based; conditions: NRK52E
# [7] = test system: TNF-α/NF-κB signaling pathway; format: cell-based; conditions: NRK52E
# NRK52E cells [8] = format: cell-based
# Aristolochic lactam = format: in vivo; conditions: rats, after oral gavage of AAI
# [9] = HPLC determination of lycopene content in rat kidney after oral gavage; format: in vivo, SD rats; conditions: rats
# Procedure, shortened: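 Rats (male SD) got one intragastric dose of AAI plus lycopene, and three were killed per time point (0.25–48 h). For each sample, 0.5 g kidney was homogenized with 1 ml saline. Protein in 100 μL homogenate was precipitated with 100 μL absolute ethanol, then 200 μL n-hexane (0.01% BHT) was added. HPLC used a C18 column (150 × 4.6 mm, 5 μm) with methanol:acetonitrile:dichloromethane 50:33:17, detection at 472 nm, 25 °C.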
# [10] = test system: Nrf2 antioxidant system, NF-κB signaling pathway and apoptosis-related genes in kidney; assay: Nrf2 system, NF-κB pathway and apoptosis gene expression in kidneys of AAN mice; format: in vivo, C57BL/6 mice
# [11] = oral gavage of lycopene; ref Previous studies; cited from earlier work
# [12] = mice, AAN group (AAI 10 mg/kg/day, 28 days)
compound,measurement,setting,value
"COc1cccc2c1cc([N+](=O)[O-])c1c(C(=O)O)cc3c(c12)OCO3 [AAI, Aristolochic acid A]",AA-I contents in kidney,"[1]; rats, Group AAI + LYC, 15min after intragastric administration",0
same,AA-I contents in kidney,"[1]; rats, Group AAI + LYC, 30min",7.955 ± 0.8107
same,AA-I contents in kidney,"[1]; rats, Group AAI + LYC, 1h",0
same,AA-I contents in kidney,"[1]; rats, Group AAI + LYC, 2h",1.516 ± 0.1493
same,AA-I contents in kidney,"[1]; rats, Group AAI + LYC, 4h",0
same,AA-I contents in kidney,"[1]; rats, Group AAI + LYC, 8h",0
same,AA-I contents in kidney,"[1]; rats, Group AAI + LYC, 12h",0
same,AA-I contents in kidney,"[1]; rats, Group AAI + LYC, 24h",0
same,AA-I contents in kidney,"[1]; rats, Group AAI + LYC, 48h",0
same,AA-I contents in kidney,"[1]; rats, Group AAI, 15min after intragastric administration",0
same,AA-I contents in kidney,"[1]; rats, Group AAI, 30min",8.546 ± 1.478
same,AA-I contents in kidney,"[1]; rats, Group AAI, 1h",0
same,AA-I contents in kidney,"[1]; rats, Group AAI, 2h",1.616 ± 0.04743
same,AA-I contents in kidney,"[1]; rats, Group AAI, 4h",0
same,AA-I contents in kidney,"[1]; rats, Group AAI, 8h",0
same,AA-I contents in kidney,"[1]; rats, Group AAI, 12h",0
same,AA-I contents in kidney,"[1]; rats, Group AAI, 24h",0
same,AA-I contents in kidney,"[1]; rats, Group AAI, 48h",0
same,time after feeding at which AAI has been metabolized completely in the kidney,"[1]; rats, oral gavage of AAI",2 h
same,contents of CR and BUN in the serum (preliminary experiment),"[2]; mice, AAI 10 mg/kg/day, vs normal control",significantly increased
same,body weight,[2]; [12],significantly reduced
same,scores of renal histopathology and tubular injury,[2]; [12],significantly increased
same,renal index,"[2]; mice, AAN group (AAI 10 mg/kg/day, 28 days) vs control",significantly lower
same,Cr and BUN levels in the serum,[3]; AAN group vs control,significantly higher
same,renal interstitium fibrosis (MASSON staining),"[4]; mice, AAN group vs control",severely fibrotic
same,expression of IL-12 in the kidneys,[4]; model mice vs control,decreased
same,"expression of TNF-α, IL-6, IL-10 in the kidneys",[4]; model mice vs control,increased
same,"viability at 24 h, 40 μM",NRK52E cytotoxicity,60%
same,degree of cell fusion,"NRK52E cells [5]; AAI group, light microscopy",about 50%
same,"expression of Nrf2, Keap-1, HO-1, NQO1, GSH-PX, and SOD",[6]; AAI exposure vs control,decreased
same,content of ROS,[6]; AAI group vs control,increased
same,"expression of NF-κB-p65, TNF-α, and IL-6",[7]; AAI group vs control,increased
same,NF-κB-P65 nuclear expression,"[7]; AAI group, immunofluorescence",significantly increased
same,number of apoptotic cells (early and late),"NRK52E cells [8]; AAI group vs control, flow cytometry",significantly increased
"CC(=O)O[C@@H]1CC[C@@]2(C)[C@@H](CC[C@]3(C)[C@@H]2C(=O)C=C2[C@@H]4[C@@H](C)[C@H](C)CC[C@]4(C)CC[C@]23C)[C@@]1(C)C(=O)O [AKBA, Acetyl-11-keto-β-boswellic acid]",content of ROS in the cells,"[6]; AKBA 40 μM, AAI 40 μM",decreased
same,"expression of Nrf2, keap-1, HO-1, NQO1","[6]; AKBA 40 μM, AAI 40 μM",increased
same,expression of Bcl-2,"[7]; AKBA 40 μM, AAI 40 μM",increased
same,"expression of NF-κB, TNF-α, Bax, Cleaved-Caspase3","[7]; AKBA 40 μM, AAI 40 μM",decreased
"COc1cccc2c1cc1c3c(cc4c(c32)OCO4)C(=O)N1 [ALI, Aristolochic lactam]",accumulation of ALI in the kidney after 2 h,Aristolochic lactam,no accumulation
CC(C)=CCC/C(C)=C/C=C/C(C)=C/C=C/C(C)=C/C=C/C=C(C)/C=C/C=C(C)/C=C/C=C(\C)CCC=C(C)C [Lycopene],content of AAI in the kidney of rats fed with lycopene compared with AAI alone,[1]; AAI + lycopene vs AAI alone,no significant difference
same,time of highest lycopene content in the kidney,[9],6 h
same,lycopene content in the kidney after 24 h,[9]; 24 h,~0
same,damaged renal tissue (HE and PAS staining),[2]; AAN mice after lycopene intervention,significant improvement
same,body weight,"[2]; AAN mice, AL20 group (LYC 20 mg/kg/d + AAI 10 mg/kg/day, 28 days)",increased
same,renal tubular structure (HE and PAS staining),"[2]; mice, LYC group (LYC 20 mg/kg/d alone)",intact without signs of lesions
same,expression of AAI-induced lipid peroxidation product (MDA),[3]; AAN mice,significantly decreased
same,"expression of antioxidant enzyme systems (T-AOC, SOD, and GSH-PX)",[3]; AAN mice,increased
same,expression levels of KIM-1 and NGAL induced by AAI,"[3]; AAN mice, serum, ELISA",significantly reduced
same,Cr and BUN levels in the serum,[3]; LYC group,significantly lower
same,degree of renal fibrosis (MASSON staining),[4]; AAN mice after LYC intervention,alleviated
same,"expression of TNF-α, IL-6, IL-10 and IL-12 in the kidneys","[4]; AAN mice, LYC 5 and 20 mg/kg/d, Western-blot, RT-PCR, ELISA",reversed the expression of these genes in a dose-dependent manner
same,cell viability,"NRK52E cells [5]; LYC 5 μM, 10 μM together with AAI, 24 h, dose-dependent",increased
same,Nrf2 intranuclear expression,"[6]; AAI plus LYC intervention, dose-dependent",significant increase
same,content of ROS,"[6]; AAI plus LYC intervention, dose-dependent, DCFH-DA",significant decrease
same,NF-κB-P65 nuclear expression,"[7]; AAI plus LYC intervention, immunofluorescence",significantly decreased
same,"expression of NF-κB-p65, TNF-α, IL-6, IkB and IL-12",[7]; AAI plus LYC treatment,reversed the expression of these proteins
same,expression of IL-1β in the cells,"[7]; LYC treatment vs AAI group, immunofluorescence",significantly decreased
same,"expression of Bax, Cleaved-Caspase3, Cleaved-Caspase9, Bcl-2, Caspase-3, and Caspase-9","NRK52E cells [8]; AAI plus LYC intervention, Western-blot and RT-PCR",reversed the expression of these proteins
same,number of apoptotic cells,"NRK52E cells [8]; AAI plus LYC intervention, flow cytometry",significantly decreased
same,cellular mitochondrial damage,"NRK52E cells [8]; AAI plus LYC intervention, transmission electron microscopy",significantly reduced
same,"expression of NF-κB-p65, TNF-α, IL-6, IL-10, IL-1β, IκB and IL-12 in the kidney",[10]; LYC intervention,reversed the expression of these genes in a dose-dependent manner
same,"Nrf2, Keap-1, HO-1, NQO1, GSH-PX and SOD expression in the kidneys",[10]; lycopene treatment,reversed the expression of these proteins
same,time at which lycopene is most abundant in the kidney,[11],6 to 8 h
Cc1ccccc1C(=O)N1CCc2cc(-c3nc(NC(=O)Cc4ccc5c(c4)OCO5)sc3C)ccc21 [ML385],"effect of LYC on NF-κB, TNF-α, Bax, Cleaved-Caspase-3 and BCL-2 expression when ML385 was added","[7]; ML385 5 μM, AAI 40 μM, LYC",significantly reduced or even ineffective
same,effect of LYC on apoptosis (DAPI staining) after the addition of ML385,"NRK52E cells [8]; AAI, LYC, ML385",the effect of LYC was inhibited
